Sampled rows, rich in hits. Any-hit rate of the full collection: about 2%.
M1 ag – activates human CHRM1 receptor. 0.33% of 360,000 active. CHO-K1 hM1, Fluo-8 calcium fluorescence, agonist mode; 0% DMSO, 100% acetylcholine EC100. activation, % at 3 µM. P11229;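 active = activation above the run's mean compound activation plus 3 SD, cut at about 16% in these data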;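 also: peak over basal fluorescence ratio within a 140 s kinetic read after compound addition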
Target sequence (P11229 whole entry, looked up): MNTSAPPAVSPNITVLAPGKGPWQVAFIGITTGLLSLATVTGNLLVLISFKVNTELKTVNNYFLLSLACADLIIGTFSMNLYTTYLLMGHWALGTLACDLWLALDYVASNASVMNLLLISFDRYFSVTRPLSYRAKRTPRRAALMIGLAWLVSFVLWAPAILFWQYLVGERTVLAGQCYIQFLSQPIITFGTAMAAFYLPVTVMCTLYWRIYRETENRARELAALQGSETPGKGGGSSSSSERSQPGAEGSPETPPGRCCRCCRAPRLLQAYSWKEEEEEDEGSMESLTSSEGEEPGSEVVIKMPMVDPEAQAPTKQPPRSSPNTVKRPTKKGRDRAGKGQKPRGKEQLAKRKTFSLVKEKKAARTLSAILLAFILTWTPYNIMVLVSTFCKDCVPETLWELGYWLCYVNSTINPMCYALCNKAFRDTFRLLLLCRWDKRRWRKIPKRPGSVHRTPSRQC
M5 ag – agonists of human muscarinic M5 receptor (CHRM5); P08912; CHO-K1 hM5 cells, Fluo-8 calcium fluorescence; 0% DMSO wells, 100% maximal acetylcholine response; activation, % at 3 µM; 0.19% of 360,000 active; AID 624037;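 active = activation above the run's mean over test compounds plus 3 SD, cut at about 23% in these data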;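 also: signal is peak over basal fluorescence ratio across the kinetic read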
CHRM5 antagonist – CHRM5 antagonism in calcium assay. CHO-hM5 cells, Fluo-8 calcium fluorescence, ACh EC80. inhibition, % at 3 µM. 0.59% of 360,000 active. AID 624040;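 active = inhibition above a per-plate cutoff, the mean of that plate's test compounds plus 3 SD, cut at about 27% in these data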;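 also: 0% = acetylcholine EC80 with DMSO and 100% = DMSO without agonist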
M5 PAM – positive allosteric modulators of human muscarinic M5 receptor. P08912. CHO-K1 hM5, Fluo-8 calcium, ACh EC20 PAM; 0% = ACh EC20, 100% = ACh EC100. activation, % at 3 µM. 0.3% of 360,000 active;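 active = activation above the run cutoff, the mean activation of all test compounds plus 3 SD, cut at about 18% in these data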
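system = human M5 receptor in CHO-K1 cells | compound = one concentration, 3 µM final (nominal) | schedule = Post-acetylcholine fluorescence recording 140 s | signal = Fluo-8 calcium dye fluorescence, kinetic read | benchmarks = low control EC20 acetylcholine (0%), high control EC100 acetylcholine (100%) | repeats = singlicate, one well per test compound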
CHRM1 PAM – positive allosteric modulators of human M1 muscarinic receptor. P11229. CHO-K1 hM1, Fluo-8 calcium fluorescence, ACh EC20; 0% = ACh EC20, 100% = maximal ACh. activation, % at 3 µM. 0.088% of 360,000 active. AID 588819; in the data active = activation above about 19%, passing the limit was not always enough
M1 antag – human CHRM1 antagonism | P11229 | CHO-K1 hM1, Fluo-8 calcium fluorescence, ACh EC80 antagonist | inhibition, % at 3 µM | 1.3% of 360,000 active | AID 588852;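 active = percent inhibition above its own plate's cutoff, namely the mean of that plate's compound wells plus 3 SD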;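 also: peak over basal fluorescence ratio during 140 s after agonist addition; 0% = ACh EC80 plus DMSO and 100% = DMSO alone without agonist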
Active calls of the source: *.

Results for CCOC(=O)c1[nH]c2ccc(Br)cc2c1NC(=O)CCN1CCC(C)CC1 ?
M1 ag: -2; M5 ag: -14; CHRM5 antagonist: 7; M5 PAM: -23; CHRM1 PAM: -14; M1 antag: 32*

How did Sc1ccccc1N=Cc1cccs1 do in these assays?
M1 ag: -6; M5 ag: -1; CHRM5 antagonist: 7; M5 PAM: -3; CHRM1 PAM: -3; M1 antag: 3

Results for CC(=O)Nc1cccc(NC(=O)c2cc(-c3cccnc3)nc3ccc(Br)cc23)c1 ?
M1 ag: -5; M5 ag: 6; CHRM5 antagonist: 16; M5 PAM: -18; CHRM1 PAM: -22; M1 antag: 42*

What do the screens show for `Cc1csc2c(=O)sc(NC(=O)c3ccc(F)cc3Cl)nc12`?
M1 ag: -1; M5 ag: 0; CHRM5 antagonist: 3; M5 PAM: 5; CHRM1 PAM: 14; M1 antag: -9

How did COCCNC(=O)c1ccc(N2CC3CC(C2)c2cccc(=O)n2C3)c(NC(=O)c2ccc(Br)o2)c1 (stereo not given) do in these assays?
M1 ag: 1; M5 ag: -2; CHRM5 antagonist: 5; M5 PAM: 2; CHRM1 PAM: 16; M1 antag: -15

How did O=C(NC1CC2CCCC(C1)N2Cc1ccccc1)c1cccc(F)c1 (stereo not given) do in these assays?
M1 ag: -9; M5 ag: -21; CHRM5 antagonist: 3; M5 PAM: -7; CHRM1 PAM: -25; M1 antag: 49*

What do the screens show for `Cc1ccc(C(C)C)c(OCCCCCN2CCOCC2)c1`?
M1 ag: -12; M5 ag: -8; CHRM5 antagonist: 17; M5 PAM: -16; CHRM1 PAM: -36; M1 antag: 69*

What do the screens show for `Cc1ccc(C(=O)N/C(=C/c2cn(-c3ccccc3)nc2-c2ccccc2)C(=O)O)cc1`?
M1 ag: -3; M5 ag: 7; CHRM5 antagonist: 3; M5 PAM: 20*; CHRM1 PAM: 16; M1 antag: -18

Results for CN1CCN(C2=C(NS(=O)(=O)c3cccs3)C(=O)c3ccccc3C2=O)CC1 ?
M1 ag: -3; M5 ag: 1; CHRM5 antagonist: 7; M5 PAM: 1; CHRM1 PAM: 7; M1 antag: -9

How did CC(C)COc1ccc(C(=O)Nc2sc3c(c2C(=O)O)CC(C)(C)OC3)cc1 do in these assays?
M1 ag: -4; M5 ag: 2; CHRM5 antagonist: 34*; M5 PAM: -18; CHRM1 PAM: -12; M1 antag: 13

Results for COc1cc(CC(=O)Nc2c(-c3ccccc3)[nH][nH]c2=O)cc(OC)c1 ?
M5 ag: 1; CHRM5 antagonist: 10; M5 PAM: -5

How did CCOC(=O)C1=C(CC)Nc2ccccc2N/C1=N\S(=O)(=O)c1cc(Br)ccc1Br do in these assays?
M1 ag: -3; M5 ag: 2; CHRM5 antagonist: 65*; M5 PAM: -16; CHRM1 PAM: -30; M1 antag: 34*

How did Cc1cc(NC(=O)c2cnn3c(C(F)F)cc(-c4ccccc4)nc23)no1 do in these assays?
M1 ag: 2; M5 ag: 0; CHRM5 antagonist: 8; M5 PAM: -2; CHRM1 PAM: 6; M1 antag: -9

How did COc1ccccc1N1CCN(C2CCCN(C(=O)c3csc(C)n3)C2)CC1 (stereo not given) do in these assays?
M1 ag: -3; M5 ag: -3; CHRM5 antagonist: -18; M5 PAM: 4; CHRM1 PAM: 9; M1 antag: 1

How did [N-]=[N+]=NC(c1ccccc1)C(NC(=O)c1cc(C(F)(F)F)cc(C(F)(F)F)c1)c1ccccc1 (stereo not given) do in these assays?
M5 ag: 0; CHRM5 antagonist: 11; M5 PAM: -17

What do the screens show for `CCN1CCN(CC(=O)N2c3ccccc3Sc3ccccc32)CC1`?
M1 ag: -9; M5 ag: -8; CHRM5 antagonist: 5; M5 PAM: -19; CHRM1 PAM: -27; M1 antag: 76*

What do the screens show for `C=CCNC(=O)CN1C(=O)NC(C)(c2ccc(OC)cc2)C1=O` (stereo not given)?
M1 ag: 0; M5 ag: -1; CHRM5 antagonist: 1; M5 PAM: 4; CHRM1 PAM: -1; M1 antag: -2

Results for Cc1c(C)n(CCO)c2ncnc(Nc3ccc(F)cc3)c12 ?
M1 ag: -3; M5 ag: -1; CHRM5 antagonist: 2; M5 PAM: -4; CHRM1 PAM: 3; M1 antag: 43*

How did Cc1ccc(NS(=O)(=O)c2cc(OCC(N)=O)c(C)cc2Cl)cc1C do in these assays?
M1 ag: 8; M5 ag: 34*; CHRM5 antagonist: -5; M5 PAM: 15; CHRM1 PAM: 3; M1 antag: 3

How did O=C(Nc1cccc(C(=O)Nc2ccc(Br)cc2)c1)c1ccccc1 do in these assays?
M1 ag: 1; M5 ag: -2; CHRM5 antagonist: 31*; M5 PAM: -24; CHRM1 PAM: -17; M1 antag: 22

Results for CN(C)c1ccc(/C=C/C(=O)c2c(O)c3ccccc3oc2=O)cc1 ?
M1 ag: 30*; M5 ag: 26*; CHRM5 antagonist: 18; M5 PAM: -11; CHRM1 PAM: -12; M1 antag: 12

What do the screens show for `CCc1noc(C)c1C(=O)N1CCN(c2cccc(Cl)c2)CC1`?
M1 ag: 0; M5 ag: 5; CHRM5 antagonist: 2; M5 PAM: -3; CHRM1 PAM: 1; M1 antag: -9

What do the screens show for `COc1ccccc1C(CNC(=O)c1cccc(NS(=O)(=O)c2ccc(C)c(F)c2)c1)N1CCCC1` (stereo not given)?
M1 ag: -8; M5 ag: -10; CHRM5 antagonist: 15; M5 PAM: -27; CHRM1 PAM: -26; M1 antag: 84*

How did O=C(Nc1nnc(SCC(=O)N2CCCCC2)s1)c1c(F)cccc1F do in these assays?
M1 ag: 4; M5 ag: -1; CHRM5 antagonist: -7; M5 PAM: 11; CHRM1 PAM: 28*; M1 antag: -27

How did CN1C(=O)[C@H]2[C@@H](c3ccc(C(F)(F)F)cc3)N[C@]3(CCCN(Cc4cccn4C)C3=O)[C@H]2C1=O do in these assays?
M1 ag: -7; M5 ag: 0; CHRM5 antagonist: -8; M5 PAM: -3; CHRM1 PAM: -8; M1 antag: -2

Assay outcomes as filed in PubChem BioAssay.
